Experimental data from ChEMBL document CHEMBL2176912, “Diphenyl purine derivatives as peripherally selective cannabinoid receptor 1 antagonists” (J Med Chem, 2012).
pKi: −log10 of the molar value.

Tests used:
[1] = Plasma concentration in Sprague-Dawley rat at 10 mg/kg, po after 60 mins; format: ADME, organism-based; parameters: dose 10 mg/kg, route oral
Method in brief: (§1)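 Male Sprague–Dawley rats, 8 weeks old, given 10 mg/kg orally in food-grade corn oil. Three to four animals per time point. Plasma and unperfused brain collected at 0.5–8 h. Brain homogenized in 50:50 ethanol/water. Samples protein-precipitated with acetonitrile and analysed by LC-MS/MS on a C18 column against standards in blank matrix.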

[2] = Drug uptake in Sprague-Dawley rat brain at 10 mg/kg, po after 60 mins; format: ADME, organism-based; parameters: dose 10 mg/kg, route oral; conditions: read-out: Drug uptake; method in brief: as §1
Nucleic Acid [3] = assay: Ratio of drug uptake in brain to plasma of Sprague-Dawley rat brain at 10 mg/kg, po after 120 mins; format: ADME, organism-based; parameters: dose 10 mg/kg, route oral; conditions: 2 h
Method in brief: (§2)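 Male Sprague–Dawley rats, 8 weeks old, dosed orally at 10 mg/kg in food-grade corn oil; 3–4 animals per time point. Plasma and unperfused brain collected post dose. Brain homogenized in 50:50 ethanol/water; plasma and homogenate extracted with acetonitrile and centrifuged. Analysed by LC-MS/MS against standards prepared in blank matrix. Ratio taken from brain and plasma concentrations.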

CHO-K1 = assay: Selectivity ratio of Ki for human CB2 receptor expressed in CHO-K1 cells to Ki for human CB1 receptor expressed in CHO-K1 cells
Liver = assay: Metabolic stability in human liver S9 fraction assessed as compound remaining after 120 mins; format: ADME, subcellular; conditions: s9, 2 h
Method in brief: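 Pooled mixed-gender human hepatic S9 at 1 mg/mL. Compound at 10 μM final in 50 mM potassium phosphate pH 7.4 with 3 mM MgCl2 and NADPH regeneration (NADP 1 mM, glucose-6-phosphate 5 mM, G6PDH 1 unit/mL). Triplicates incubated 0, 15, 30, 60, 120 min, stopped with 3 vol acetonitrile, LC-MS/MS against matrix standard curves; percent remaining at 120 min.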

Nucleic Acid [4] = assay: Ratio of drug uptake in brain to plasma of Sprague-Dawley rat brain at 10 mg/kg, po after 30 mins; format: ADME, organism-based; parameters: dose 10 mg/kg, route oral; conditions: 0.5 h; method in brief: as §2
Nucleic Acid [5] = assay: Ratio of drug uptake in brain to plasma of Sprague-Dawley rat brain at 10 mg/kg, po after 240 mins; format: ADME, organism-based; parameters: dose 10 mg/kg, route oral; conditions: 4 h; method in brief: as §2
MDCK = assay: Permeability from apical to basolateral side in dog MDCK cells expressing MDR-1 gene; format: ADME, cell-based, Canis lupus familiaris
Method in brief: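 MDCK-mdr1 cells grown on Transwell-type filters for 4 days to confluence in DMEM/F12 with 10% FBS and antibiotics. Compound applied apically at 10 μM in HBSS with 25 mM D-glucose, HEPES-buffered to pH 7.4. Incubated 1 h at 37 °C; apical and basal samples quantified by LC-MS/MS (MRM). Averages of 2–3 measurements.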

[6] = Plasma concentration in Sprague-Dawley rat at 10 mg/kg, po after 120 mins; format: ADME, organism-based; parameters: dose 10 mg/kg, route oral; method in brief: as §1
[7] = Plasma concentration in Sprague-Dawley rat at 10 mg/kg, po after 30 mins; format: ADME, organism-based; parameters: dose 10 mg/kg, route oral; method in brief: as §1
[8] = Drug uptake in Sprague-Dawley rat brain at 10 mg/kg, po after 480 mins; format: ADME, organism-based; parameters: dose 10 mg/kg, route oral; conditions: read-out: Drug uptake; method in brief: as §1
Cannabinoid receptor 1 [9] = molecular target: T1, Cannabinoid receptor 1 (Homo sapiens, UniProt P21554); assay: Antagonist activity at human CB1 receptor transfected in CHO-K1 cells co-expressing Galphaq16 assessed as intracellular calcium mobilization using Calcein-4 AM by fluorescence assay; format: functional, cell-based
T1 sequence (P21554 whole entry): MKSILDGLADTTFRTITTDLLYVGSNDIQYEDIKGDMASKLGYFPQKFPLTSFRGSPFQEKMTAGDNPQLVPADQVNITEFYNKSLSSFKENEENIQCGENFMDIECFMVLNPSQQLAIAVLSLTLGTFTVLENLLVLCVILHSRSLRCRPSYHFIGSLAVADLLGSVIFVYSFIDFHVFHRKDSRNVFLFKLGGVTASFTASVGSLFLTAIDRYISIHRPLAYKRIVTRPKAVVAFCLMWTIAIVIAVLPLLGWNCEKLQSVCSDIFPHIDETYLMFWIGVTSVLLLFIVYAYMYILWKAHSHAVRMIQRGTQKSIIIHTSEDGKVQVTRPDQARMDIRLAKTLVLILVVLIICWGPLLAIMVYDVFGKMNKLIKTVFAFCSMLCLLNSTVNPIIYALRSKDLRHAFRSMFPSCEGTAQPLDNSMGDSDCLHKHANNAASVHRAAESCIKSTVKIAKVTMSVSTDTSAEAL
Method in brief: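 CHO-K1 cells engineered to coexpress human CB1 and Gαq16. Calcium flux read with fluorescent dye Calcein-4 AM on a plate reader. Antagonism measured as rightward shift of the CP55940 concentration–response curve. Ke = [ligand]/(DR−1), where DR is the ratio of CP55940 EC50 with and without test agent. Values are averages of 3–6 measurements.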

Nucleic Acid [10] = assay: Ratio of drug uptake in brain to plasma of Sprague-Dawley rat brain at 10 mg/kg, po after 480 mins; format: ADME, organism-based; parameters: dose 10 mg/kg, route oral; conditions: 8 h; method in brief: as §2
Plasma = assay: Metabolic stability in human plasma assessed as compound remaining after 60 mins; format: ADME, cell-free; conditions: 1 h
Method in brief: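 Pooled mixed-gender human plasma, 1 mL per sample at 37 °C. Compound at 10 μM final, sampled at 0, 30 and 60 min after 5 min preincubation. Reaction stopped with acetonitrile, LC-MS/MS quantitation; percent remaining at 60 min.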

[11] = Drug uptake in Sprague-Dawley rat brain at 10 mg/kg, po after 240 mins; format: ADME, organism-based; parameters: dose 10 mg/kg, route oral; conditions: read-out: Drug uptake; method in brief: as §1
Nucleic Acid [12] = assay: Ratio of drug uptake in brain to plasma of Sprague-Dawley rat brain at 10 mg/kg, po after 60 mins; format: ADME, organism-based; parameters: dose 10 mg/kg, route oral; conditions: 1 h; method in brief: as §2
[13] = Drug uptake in Sprague-Dawley rat brain at 10 mg/kg, po after 30 mins; format: ADME, organism-based; parameters: dose 10 mg/kg, route oral; conditions: read-out: Drug uptake; method in brief: as §1
[14] = Drug uptake in Sprague-Dawley rat brain at 10 mg/kg, po after 120 mins; format: ADME, organism-based; parameters: dose 10 mg/kg, route oral; conditions: read-out: Drug uptake; method in brief: as §1
[15] = Plasma concentration in Sprague-Dawley rat at 10 mg/kg, po after 240 mins; format: ADME, organism-based; parameters: dose 10 mg/kg, route oral; method in brief: as §1
Cannabinoid receptor 1 [16] = molecular target: T1, Cannabinoid receptor 1; assay: Displacement of [3H]CP55940 from human CB1 receptor expressed in CHO-K1 cells; format: cell-based
Cannabinoid receptor 2 = Cannabinoid receptor 2 (Homo sapiens, UniProt P34972); assay: Displacement of [3H]CP55940 from human CB2 receptor expressed in CHO-K1 cells; format: cell-based
Sequence of Cannabinoid receptor 2 (P34972 whole entry): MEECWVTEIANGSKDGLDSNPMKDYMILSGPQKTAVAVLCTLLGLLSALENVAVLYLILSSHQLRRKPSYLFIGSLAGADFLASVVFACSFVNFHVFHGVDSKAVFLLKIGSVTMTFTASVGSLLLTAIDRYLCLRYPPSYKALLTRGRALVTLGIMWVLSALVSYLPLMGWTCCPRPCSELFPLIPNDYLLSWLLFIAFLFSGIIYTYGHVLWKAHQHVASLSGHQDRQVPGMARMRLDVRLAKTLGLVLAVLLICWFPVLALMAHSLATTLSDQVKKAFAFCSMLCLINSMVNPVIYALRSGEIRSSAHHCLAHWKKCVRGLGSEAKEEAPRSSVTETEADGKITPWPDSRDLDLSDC

Row | Structure (SMILES) | Ratio Ki (CHO-K1) | Ke (Cannabinoid receptor 1 [9]) | pKi (Cannabinoid receptor 1 [16]) | pKi (Cannabinoid receptor 2) | also measured
1 | CS(=O)(=O)NC1(c2ccccc2)CCN(c2ncnc3c2nc(-c2ccccc2Cl)n3-c2ccc(Cl)cc2)CC1 | 153 | 2.9 nM | – | – | concentration at 1 h [1]: 767 ng/mL; concentration at 1 h [2]: 58 ng/mL; BPR (Nucleic Acid [3]): 0.1; Stability (Liver): > 90%; BPR (Nucleic Acid [4]): 0.05; BPR (Nucleic Acid [5]): 0.11; permeability (MDCK): < 1%; concentration at 2 h [6]: 1190 ng/mL; concentration at 0.5 h [7]: 752 ng/mL; concentration at 8 h [8]: 89 ng/mL; BPR (Nucleic Acid [10]): 0.1; Stability (Plasma): > 90%; concentration at 4 h [11]: 184 ng/mL; BPR (Nucleic Acid [12]): 0.08; concentration at 0.5 h [13]: 38 ng/mL; concentration at 2 h [14]: 122 ng/mL; concentration at 4 h [15]: 1650 ng/mL
2 | CC(C)NC(=O)NC1CCN(c2ncnc3c2nc(-c2ccccc2Cl)n3-c2ccc(Cl)cc2)CC1 | 175 | – | 7.85 | 5.61 | –
3 | CCCNC(=O)NC1(c2ccccc2)CCN(c2ncnc3c2nc(-c2ccccc2Cl)n3-c2ccc(Cl)cc2)CC1 | 35 | 99 nM | 6.66 | 5.11 | –
4 | CS(=O)(=O)N1CCC[C@H](Nc2ncnc3c2nc(-c2ccccc2Cl)n3-c2ccc(Cl)cc2)C1 | – | 6040 nM | – | – | –
5 | CC(C)NC(=O)NC1(c2ccccc2)CCN(c2ncnc3c2nc(-c2ccccc2Cl)n3-c2ccc(Cl)cc2)CC1 | 27 | 46 nM | 6.47 | 5.05 | –
6 | CC(C)(C)OC(=O)NC1CCN(c2ncnc3c2nc(-c2ccccc2Cl)n3-c2ccc(Cl)cc2)CC1 | 1140 | 11 nM | 8.82 | 5.77 | –
7 | CCNC(=O)N1CCC[C@@H](Nc2ncnc3c2nc(-c2ccccc2Cl)n3-c2ccc(Cl)cc2)C1 | – | 1500 nM | – | – | –
8 | CCCNC(=O)NC1CCN(c2ncnc3c2nc(-c2ccccc2Cl)n3-c2ccc(Cl)cc2)CC1 | 5 | – | 7.55 | 6.82 | –
9 | O=S(=O)(NC1CCN(c2ncnc3c2nc(-c2ccccc2Cl)n3-c2ccc(Cl)cc2)CC1)c1ccccc1 | 4890 | 0.3 nM | 8.92 | 5.23 | –
10 | CC(=O)N1CCC[C@H](Nc2ncnc3c2nc(-c2ccccc2Cl)n3-c2ccc(Cl)cc2)C1 | – | 4450 nM | – | – | –
11 | CC(C)(C)OC(=O)NC1(c2ccccc2)CCN(c2ncnc3c2nc(-c2ccccc2Cl)n3-c2ccc(Cl)cc2)CC1 | 1960 | – | 8.15 | 4.86 | permeability (MDCK): < 1%
12 | CCNC(=O)N1CCC[C@H](Nc2ncnc3c2nc(-c2ccccc2Cl)n3-c2ccc(Cl)cc2)C1 | – | 1150 nM | – | – | –
13 | CCCCNC(=O)NC1(c2ccccc2)CCN(c2ncnc3c2nc(-c2ccccc2Cl)n3-c2ccc(Cl)cc2)CC1 | – | – | 6.57 | < 4.70 | –
14 | NC(=O)C1(c2ccccc2)CCN(c2ncnc3c2nc(-c2ccccc2Cl)n3-c2ccc(Cl)cc2)CC1 | 3080 | 9 nM | 8.75 | 5.26 | Stability (Liver): > 90%; permeability (MDCK): 6%; Stability (Plasma): > 90%
15 | CCNC1(C(N)=O)CCN(c2ncnc3c2nc(-c2ccccc2Cl)n3-c2ccc(Cl)cc2)CC1 [OTENABANT] | – | – | – | – | permeability (MDCK): 40%
16 | O=C(NC1CCN(c2ncnc3c2nc(-c2ccccc2Cl)n3-c2ccc(Cl)cc2)CC1)c1ccccc1 | – | 0.7 nM | – | – | –
17 | O=C(NC1CCN(c2ncnc3c2nc(-c2ccccc2Cl)n3-c2ccc(Cl)cc2)CC1)C(F)(F)F | – | 3.2 nM | – | – | –
18 | NC1(c2ccccc2)CCN(c2ncnc3c2nc(-c2ccccc2Cl)n3-c2ccc(Cl)cc2)CC1 | 151 | – | 7.96 | 5.78 | permeability (MDCK): < 1%
19 | CC(=O)N1CCC[C@@H](Nc2ncnc3c2nc(-c2ccccc2Cl)n3-c2ccc(Cl)cc2)C1 | – | 920 nM | – | – | –
20 | Cc1c(C(=O)N2CCC(C(N)=O)(c3ccccc3)CC2)nn(-c2ccc(Cl)cc2Cl)c1-c1ccc(Cl)cc1 | 1600 | 0.45 nM | – | – | permeability (MDCK): 8%
21 | CC(C)(C)OC(=O)N1CCC(Nc2ncnc3c2nc(-c2ccccc2Cl)n3-c2ccc(Cl)cc2)CC1 | 568 | 92 nM | 7.62 | 4.85 | –
22 | CCCCNC(=O)N1CCC(Nc2ncnc3c2nc(-c2ccccc2Cl)n3-c2ccc(Cl)cc2)CC1 | – | 71 nM | 5.48 | < 4.70 | –
23 | CS(=O)(=O)NC1CCN(c2ncnc3c2nc(-c2ccccc2Cl)n3-c2ccc(Cl)cc2)CC1 | 37 | – | 7.54 | 5.97 | –
24 | CCCCNC(=O)NC1CCN(c2ncnc3c2nc(-c2ccccc2Cl)n3-c2ccc(Cl)cc2)CC1 | 62 | – | 7.60 | 5.81 | –
25 | CC(C)(C)NC(=O)NC1(c2ccccc2)CCN(c2ncnc3c2nc(-c2ccccc2Cl)n3-c2ccc(Cl)cc2)CC1 | 784 | – | 7.59 | 4.70 | Stability (Liver): 43%; permeability (MDCK): < 1%; Stability (Plasma): > 90%
26 | CCNC(=O)NC1(c2ccccc2)CCN(c2ncnc3c2nc(-c2ccccc2Cl)n3-c2ccc(Cl)cc2)CC1 | 24 | – | 6.71 | 5.33 | –
27 | CS(=O)(=O)N1CCC[C@@H](Nc2ncnc3c2nc(-c2ccccc2Cl)n3-c2ccc(Cl)cc2)C1 | – | 346 nM | – | – | –
